Measured values published in ChEMBL document CHEMBL1134785, “Synthesis and biological evaluation of prostaglandin-F alkylphosphinic acid derivatives as bone anabolic agents for the treatment of osteoporosis” (J Med Chem, 2001).

Key:
[1] = tested on: Rattus norvegicus; experiment: Trabecular thickness […] measured Histomorphometrically after a dose of 10 ug/kg in proximal tibial metaphysis; assay type: functional, Trabecula
Method in brief: (§1)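 Six-month-old rats were ovariectomized, and 60 days later daily subcutaneous dosing began for 60 days, with vehicle of acetate-buffered saline, methylcellulose and polysorbate. Xylenol orange (90 mg/kg) labelled bone pre-treatment and calcein (10 mg/kg) 14 and 4 days pre-sacrifice. Histomorphometry covered the proximal tibial metaphysis 1-4 mm distal to the growth plate-metaphyseal junction. Groups were 6-8 rats, compared by ANOVA/LSD vs vehicle.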

[2] = tested on: Rattus norvegicus; experiment: Mineral apposition rate ([…])bone measured Histomorphometrically after a dose of 1000 ug/kg in tibial diaphysis; assay type: functional
Method in brief: (§2)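 Six-month-old rats, bilaterally ovariectomized, 6-8 per group, on natural chow. After 60 days they received once-daily subcutaneous dosing for 60 days at 0.01–3.0 mg/kg. Vehicle was acetate-buffered saline with methylcellulose and polyoxyethylenesorbitan monooleate. Labels were xylenol orange 90 mg/kg before treatment and calcein 10 mg/kg 14 and 4 days before sacrifice. Tibial histomorphometry was read under fluorescent light, with ANOVA/LSD versus vehicle.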

[3] = tested on: Rattus norvegicus; experiment: Mineralizing surface/bone surface(%) measured Histomorphometrically after a dose of 100 ug/kg in proximal tibial metaphysis; assay type: functional
Method in brief: (§3)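 Ovariectomized six-month-old rats, 6-8 per group, were dosed subcutaneously once daily at 0.01–3.0 mg/kg for 60 days, starting 60 days after surgery. Vehicle was acetate-buffered saline, methylcellulose and polyoxyethylenesorbitan monooleate. Labels were xylenol orange 90 mg/kg pretreatment and calcein 10 mg/kg at 14 and 4 days before necropsy. Histomorphometry covered the proximal tibial metaphysis, 1–4 mm distal to the growth plate–metaphyseal junction. ANOVA/LSD versus vehicle.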

[4] = tested on: Rattus norvegicus; experiment: Mineralizing surface/bone surface(%) measured Histomorphometrically after a dose of 3000 ug/kg in proximal tibial metaphysis; assay type: functional; method in brief: as §3
[5] = tested on: Rattus norvegicus; experiment: Endosteal mineralizing surface Histomorphometrically after a dose of 10 ug/kg in tibial diaphysis; assay type: functional; method in brief: as §2
[6] = tested on: Rattus norvegicus; experiment: Derived trabecular thickness (um) measured using micro Computed Tomography(CT) after a dose of 3000 ug/kg in Vertebral Bone; assay type: functional, Trabecula
Method in brief: (§4)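 Micro-CT of the fifth lumbar vertebra, measuring cancellous bone volume and architecture. Rats were 6 months old, OVX 60 days before treatment, then dosed daily for 60 days. Test-agent doses were 10–3000 µg/kg, given as a once-daily subcutaneous injection; 6 mg/kg/day was given to the positive-control group. Groups were compared with vehicle by ANOVA plus LSD test.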

[7] = tested on: Rattus norvegicus; experiment: Endosteal eroded surface(%) measured Histomorphometrically after a dose of 30 ug/kg in tibial diaphysis; assay type: functional
Method in brief: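 Tibial histomorphometry in 6-month-old rats, OVX 60 days before treatment, then daily injection for 60 days. Vehicle was acetate-buffered saline with methylcellulose and polyoxyethylenesorbitan monooleate. Rats received xylenol orange 90 mg/kg before treatment and calcein 10 mg/kg at 14 and 4 days pre-sacrifice. Rats were killed by cardiac puncture under ketamine/xylazine. Groups were compared with vehicle by ANOVA plus LSD test.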

[8] = tested on: Rattus norvegicus; experiment: Periosteal mineralizing surface (%) measured Histomorphometrically after a dose of 3000 ug/kg in tibial diaphysis; assay type: functional
Method in brief: (§5)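 Rats on natural chow (1.46% Ca) were bilaterally ovariectomized at 6 months and left untreated for 60 days. They then received once-daily subcutaneous doses for 60 days, with vehicle of acetate-buffered saline, methylcellulose and polysorbate. Xylenol orange (90 mg/kg) was given before treatment and calcein (10 mg/kg) 14 and 4 days before sacrifice. Tibiae were analysed by fluorescent histomorphometry, 6-8 rats/group, ANOVA/LSD vs vehicle.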

[9] = tested on: Rattus norvegicus; experiment: Trabecular no (mm)measured Histomorphometrically after a dose of 10 ug/kg in proximal tibial metaphysis; assay type: functional, Trabecula; method in brief: as §1
[10] = biological target: T1, Prostaglandin E2 receptor EP3 subtype (Homo sapiens, UniProt P43115); experiment: In vitro binding at EP3 human prostaglandin receptor using [3H]PGE-2 as radioligand
T1 sequence (P43115 whole entry): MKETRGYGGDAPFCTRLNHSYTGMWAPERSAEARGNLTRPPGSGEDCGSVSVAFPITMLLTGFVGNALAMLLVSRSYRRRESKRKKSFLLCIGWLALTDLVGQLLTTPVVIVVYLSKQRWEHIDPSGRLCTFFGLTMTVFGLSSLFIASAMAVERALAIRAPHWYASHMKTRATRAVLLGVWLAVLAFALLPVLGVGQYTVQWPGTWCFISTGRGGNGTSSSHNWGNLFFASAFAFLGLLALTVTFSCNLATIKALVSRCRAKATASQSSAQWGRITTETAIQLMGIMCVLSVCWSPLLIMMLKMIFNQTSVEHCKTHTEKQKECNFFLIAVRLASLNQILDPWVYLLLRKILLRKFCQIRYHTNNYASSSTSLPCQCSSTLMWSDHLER
Method in brief: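 Receptors stably expressed in CHO cells, collected 4-5 days after seeding. Membranes made by lysis (Tris, EDTA, protease inhibitors) and 100000g pellet, then resuspended at 1 mg protein/mL in TME. Radioligands at 5 nM: [3H]PGE2 for EP2/EP3/EP4, [3H]Iloprost for IP, [3H]SQ-29548 for TP. Competition binding with filtration and counting.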

[11] = tested on: Rattus norvegicus; experiment: Mineral apposition rate ([…])bone measured Histomorphometrically after a dose of 30 ug/kg in tibial diaphysis; assay type: functional; method in brief: as §2
[12] = tested on: Rattus norvegicus; experiment: Mineral apposition rate ([…])bone measured Histomorphometrically after a dose of 300 ug/kg in proximal tibial metaphysis; assay type: functional; method in brief: as §3
[13] = tested on: Rattus norvegicus; experiment: Bone Volume /Tissue Volume (%)measured Histomorphometrically after a dose of 100 ug/kg in proximal tibial metaphysis; assay type: functional; settings: at 100 µg/kg
[14] = tested on: Rattus norvegicus; experiment: Derived trabecular thickness (um) measured using micro Computed Tomography(CT) after a dose of 1000 ug/kg in Vertebral Bone; assay type: functional, Trabecula; method in brief: as §4
[15] = tested on: Rattus norvegicus; experiment: Bone formation rate/bone volume (%/year) bone measured histomorphometrically after a dose of 3000 ug/kg in proximal tibial metaphysis; assay type: functional; settings: at 3000 µg/kg
[16] = tested on: Rattus norvegicus; experiment: Bone Volume /Tissue Volume (%)measured using micro Computed Tomography(CT) after a dose of 1000 ug/kg in Vertebral Bone; assay type: functional; settings: at 1000 µg/kg
[17] = tested on: Rattus norvegicus; experiment: Bone formation rate/bone volume (%/year)bone measured Histomorphometrically after a dose of 300 ug/kg in proximal tibial metaphysis; assay type: functional; settings: at 300 µg/kg
[18] = tested on: Rattus norvegicus; experiment: connectivity density (mm-3) using micro Computed Tomography(CT) after a does of 10 ug/kg in Vertebral Bone; assay type: functional
Method in brief: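 Rats were ovariectomized at 6 months of age and, after 60 days, dosed subcutaneously once daily for 60 days, with vehicle of acetate-buffered saline, methylcellulose and polysorbate. At necropsy the fifth lumbar vertebra was scanned by micro-CT to obtain cancellous architecture. Groups were 6-8 rats; results were compared to vehicle by ANOVA with least significant difference test.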

[19] = tested on: Rattus norvegicus; experiment: Mineral apposition rate ([…])bone measured Histomorphometrically after a dose of 300 ug/kg in tibial diaphysis; assay type: functional; method in brief: as §2
[20] = tested on: Rattus norvegicus; experiment: Tissue area (mm) measured Histomorphometrically after a dose of 10 ug/kg in tibial diaphysis; assay type: functional; method in brief: as §5
[21] = tested on: Rattus norvegicus; experiment: Mineralizing surface/bone surface(%) measured Histomorphometrically after a dose of 10 ug/kg in proximal tibial metaphysis; assay type: functional; method in brief: as §3
[22] = tested on: Rattus norvegicus; experiment: Periosteal mineralizing surface (%) measured Histomorphometrically after a dose of 10 ug/kg in tibial diaphysis; assay type: functional; method in brief: as §5
[23] = tested on: Rattus norvegicus; experiment: Tissue area (mm) measured Histomorphometrically after a dose of 30 ug/kg in tibial diaphysis; assay type: functional; method in brief: as §5
[24] = tested on: Rattus norvegicus; experiment: Mineral apposition rate ([…])bone measured Histomorphometrically after a dose of 100 ug/kg in proximal tibial metaphysis; assay type: functional; method in brief: as §3

Work on CP(=O)(O)CCC/C=C\C[C@@H]1[C@@H](/C=C/[C@@H](O)COc2ccccc2)[C@H](O)C[C@@H]1O yielded a Trabecular thickness [1] of 35.7 µm, a Mineral apposition rate [2] of 1.01 µm/day and an Activity [3] of 27.11%. For the same compound, the Activity [4] was 23.66%, the Endosteal mineralizing surface [5] was 46.62% and the Derived trabecular thickness [6] was 83.8 µm. The Endosteal eroded surface [7] was 2.01%, the Periosteal mineralizing surface [8] was 11.109% and the Trabecular no. [9] was 0.58 1/mm. The IC50 [10] was > 10 µM, the Mineral apposition rate [11] was 0.88 µm/day and the Mineral apposition rate [12] was 0.98 µm/day. For the same compound, the Activity [13] was 5.84%, the Derived trabecular thickness [14] was 80.6 µm and the Activity [15] was 247.55%. It also gave an Activity [16] of 36.98%, an Activity [17] of 322.61% and a Connectivity density [18] of 60.28 mm**-3. For the same compound, the Mineral apposition rate [19] was 0.53 µm/day, the Tissue area [20] was 5.09 mm and the Activity [21] was 28.37%. The Periosteal mineralizing surface [22] was 25.86%, the Tissue area [23] was 5.19 mm and the Mineral apposition rate [24] was 0.87 µm/day.
